Marks after values point to notes of the source that are not given here.
Tested on: patients with advanced solid tumors or non-Hodgkin's lymphoma
Test: Phase I dose-escalation study: safety, tolerability, MTD, adverse events
Assay type: in vivo, human
Procedure, shortened: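 Adults with advanced solid tumours (plus NHL and type 2 diabetic expansion cohorts) received a 1-h IV infusion on days 1, 8 and 15 of 28-day cycles over 0.1–1.2 mg/kg. Accelerated titration escalated the dose by 100% per cohort. MTD was the highest dose given to six patients with ≤1 DLT. Fasting was 8 h pre- and 3 h post-start on cycle 1 day 1. AEs were assessed at planned times each cycle and at follow-up.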

[1] = diabetic expansion, 0.4 mg/kg, n=6
[2] = solid tumors expansion, 0.8 mg/kg, n=25

COc1c(OCCCN2CCOCC2)ccc2c1N=C(NC(=O)c1cnc(N)nc1)N1CCN=C21 [copanlisib, Copanlisib]
Drug-related hyperglycemia, grade 3 (cohort 4, 0.8 mg/kg, n=7): 4 (57) n (%)
Drug-related hypertension, all grades (cohort 4, 0.8 mg/kg, n=7): 1 (14) n (%)
Drug-related hypertension, grade 3 (cohort 4, 0.8 mg/kg, n=7): 0 n (%)
Drug-related nausea, all grades (cohort 4, 0.8 mg/kg, n=7): 1 (14) n (%)
Drug-related nausea, grade 3 (cohort 4, 0.8 mg/kg, n=7): 0 n (%)
Drug-related oral cavity mucositis, all grades (cohort 4, 0.8 mg/kg, n=7): 0 n (%)
Drug-related oral cavity mucositis, grade 3 (cohort 4, 0.8 mg/kg, n=7): 0 n (%)
Drug-related rash/desquamation, all grades (cohort 4, 0.8 mg/kg, n=7): 0 n (%)
Drug-related rash/desquamation, grade 3 (cohort 4, 0.8 mg/kg, n=7): 0 n (%)
Drug-related vomiting, all grades (cohort 4, 0.8 mg/kg, n=7): 1 (14) n (%)
Drug-related vomiting, grade 3 (cohort 4, 0.8 mg/kg, n=7): 0 n (%)
Any drug-related AE (cohort 5, 1.2 mg/kg, n=3): 3 (100) n (%)
Drug-related AEs of grade 3 (cohort 5, 1.2 mg/kg, n=3): 2 (67) n (%)
Drug-related AEs of grade 4 (cohort 5, 1.2 mg/kg, n=3): 1 (33) n (%)
Drug-related diarrhea, all grades (cohort 5, 1.2 mg/kg, n=3): 0 n (%)
Drug-related diarrhea, grade 3 (cohort 5, 1.2 mg/kg, n=3): 0 n (%)
Drug-related fatigue, all grades (cohort 5, 1.2 mg/kg, n=3): 0 n (%)
Drug-related fatigue, grade 3 (cohort 5, 1.2 mg/kg, n=3): 0 n (%)
Drug-related hyperglycemia, all grades (cohort 5, 1.2 mg/kg, n=3): 3 (100) n (%)
Drug-related hyperglycemia, grade 3 (cohort 5, 1.2 mg/kg, n=3): 1 (33) n (%)
Drug-related hypertension, all grades (cohort 5, 1.2 mg/kg, n=3): 0 n (%)
Drug-related hypertension, grade 3 (cohort 5, 1.2 mg/kg, n=3): 0 n (%)
Drug-related nausea, all grades (cohort 5, 1.2 mg/kg, n=3): 1 (33) n (%)
Drug-related nausea, grade 3 (cohort 5, 1.2 mg/kg, n=3): 0 n (%)
Drug-related oral cavity mucositis, all grades (cohort 5, 1.2 mg/kg, n=3): 0 n (%)
Drug-related oral cavity mucositis, grade 3 (cohort 5, 1.2 mg/kg, n=3): 0 n (%)
Drug-related rash/desquamation, all grades (cohort 5, 1.2 mg/kg, n=3): 0 n (%)
Drug-related rash/desquamation, grade 3 (cohort 5, 1.2 mg/kg, n=3): 0 n (%)
Drug-related vomiting, all grades (cohort 5, 1.2 mg/kg, n=3): 1 (33) n (%)
Drug-related vomiting, grade 3 (cohort 5, 1.2 mg/kg, n=3): 0 n (%)
Any drug-related AE [1]: 5 (83) n (%)
Drug-related AEs of grade 3 [1]: 3 (50) n (%)
Drug-related AEs of grade 4 [1]: 0 n (%)
Drug-related diarrhea, all grades [1]: 1 (17) n (%)
Drug-related diarrhea, grade 3 [1]: 0 n (%)
Drug-related fatigue, all grades [1]: 0 n (%)
Drug-related fatigue, grade 3 [1]: 0 n (%)
Drug-related hyperglycemia, all grades [1]: 1 (17) n (%)
Drug-related hyperglycemia, grade 3 [1]: 1 (17) n (%)
Drug-related hypertension, all grades [1]: 2 (33) n (%)
Drug-related hypertension, grade 3 [1]: 2 (33) n (%)
Drug-related nausea, all grades [1]: 2 (33) n (%)
Drug-related nausea, grade 3 [1]: 0 n (%)
Drug-related oral cavity mucositis, all grades [1]: 0 n (%)
Drug-related oral cavity mucositis, grade 3 [1]: 0 n (%)
Drug-related rash/desquamation, all grades [1]: 1 (17) n (%)
Drug-related rash/desquamation, grade 3 [1]: 1 (17) n (%)
Drug-related vomiting, all grades [1]: 0 n (%)
Drug-related vomiting, grade 3 [1]: 0 n (%)
diabetic ketoacidosis (during the study): no patients
patients with elevated aminotransferase grade ≥3 (laboratory finding): five
patients who discontinued because of AEs (n=57): Four
hyperglycemia grade 4, regardless of causality (n=57, text): 2%
serious drug-related AEs (six of 57 patients): 11%
Any drug-related AE [2]: 20 (80) n (%)
Drug-related AEs of grade 3 [2]: 12 (48) n (%)
Drug-related AEs of grade 4 [2]: 0 n (%)
Drug-related diarrhea, all grades [2]: 2 (8) n (%)
Drug-related diarrhea, grade 3 [2]: 0 n (%)
Drug-related fatigue, all grades [2]: 2 (8) n (%)
Drug-related fatigue, grade 3 [2]: 0 n (%)
Drug-related hyperglycemia, all grades [2]: 15 (60) n (%)
Drug-related hyperglycemia, grade 3 [2]: 8 (32) n (%)
Drug-related hypertension, all grades [2]: 5 (20) n (%)
Drug-related hypertension, grade 3 [2]: 2 (8) n (%)
Drug-related nausea, all grades [2]: 7 (28) n (%)
Drug-related nausea, grade 3 [2]: 0 n (%)
Drug-related oral cavity mucositis, all grades [2]: 2 (8) n (%)
Drug-related oral cavity mucositis, grade 3 [2]: 0 n (%)
Drug-related rash/desquamation, all grades [2]: 6 (24) n (%)
Drug-related rash/desquamation, grade 3 [2]: 2 (8) n (%)
Drug-related vomiting, all grades [2]: 3 (12) n (%)
Drug-related vomiting, grade 3 [2]: 0 n (%)
Any drug-related AE (total, n=57): 49 (86) n (%)
Drug-related AEs of grade 3 (total, n=57): 29 (51) n (%)
Drug-related AEs of grade 4 (total, n=57): 2 (4)^b n (%)
Drug-related diarrhea, all grades (total, n=57): 9 (16) n (%)
Drug-related diarrhea, grade 3 (total, n=57): 1 (2) n (%)
Drug-related fatigue, all grades (total, n=57): 6 (11) n (%)
Drug-related fatigue, grade 3 (total, n=57): 0 n (%)
Drug-related hyperglycemia, all grades (total, n=57): 36 (63) n (%)
Drug-related hyperglycemia, grade 3 (total, n=57): 17 (30) n (%)
Drug-related hypertension, all grades (total, n=57): 12 (21) n (%)
Drug-related hypertension, grade 3 (total, n=57): 8 (14) n (%)
Drug-related nausea, all grades (total, n=57): 21 (37) n (%)
Drug-related nausea, grade 3 (total, n=57): 0 n (%)
Drug-related oral cavity mucositis, all grades (total, n=57): 6 (11) n (%)
Drug-related oral cavity mucositis, grade 3 (total, n=57): 0 n (%)
Drug-related rash/desquamation, all grades (total, n=57): 9 (16) n (%)
Drug-related rash/desquamation, grade 3 (total, n=57): 4 (7) n (%)
Drug-related vomiting, all grades (total, n=57): 7 (12) n (%)
Drug-related vomiting, grade 3 (total, n=57): 0 n (%)
patients with drug-related grade 4 AEs (two patients, three events): 4%
